Published values gathered from unrelated publications.
Converted amounts (≈) assume the structure as drawn.
Organism: Cryptococcus neoformans

Structure (SMILES) | observed | technique | strain | time | setting | endpoint | value
Cl.O[C@]12C=C(c3nccc4c3[nH]c3ccccc34)[C@@H]3CCN(CCCC/C=C\CC1)C[C@@]31C[C@@H]3/C=C\CCCCN3[C@H]12 | microbial growth |  | ATCC90113 |  |  | IC50 | 1.04 µg/mL
CCCSc1ccc2nc(NC(=O)OC)[nH]c2c1 | microbial growth | broth dilution |  | 72 h | clinical isolate | IC90 | 2.5 µM
O=C(NN=Cc1ccc(O)c(Br)c1)c1cccc(Br)c1 | microbial killing |  |  |  |  | MFC | 1.2 µg/mL (≈ 3.01 µM)
CCCCC[C@H]1CN(c2cccc(OC(F)(F)F)c2)C(=O)CN1Cc1cncn1Cc1ccc(Br)cc1 | microbial growth | broth dilution |  |  |  | MIC | 3 to 6 µM
Cc1c(O)c(=O)ccn1C | microbial growth | broth dilution |  | 48 h |  | MIC | > 100 µM
C[C@@H]1[C@H](O)[C@@H](C)/C=C/C=C/C=C/C=C/C=C/C=C/C=C/[C@H](O[C@@H]2O[C@H](C)[C@@H](O)[C@H](N)[C@@H]2O)C[C@@H]2O[C@](O)(C[C@@H](O)C[C@@H](O)[C@H](O)CC[C@@H](O)C[C@@H](O)CC(=O)O[C@H]1C)C[C@H](O)[C@H]2C(=O)O | microbial growth | broth dilution |  |  |  | MIC | 0.6 µg/mL
CCCC[C@H]1CN(c2cccc(OC(F)(F)F)c2)C(=O)CN1Cc1cncn1Cc1ccc(C(F)(F)F)cc1 | microbial growth | broth dilution |  |  |  | MIC | 3 to 6 µM
CCCCCC[C@H]1C(=O)O[C@H](C)[C@H](NC(=O)c2cccc(NC=O)c2O)C(=O)O[C@@H](C)[C@@H]1OC(=O)CC(C)C | microbial growth |  |  |  |  | MIC80 | 2 µM (≈ 1.1 µg/mL)
C[C@@H]1[C@H](O)[C@@H](C)/C=C/C=C/C=C/C=C/C=C/C=C/C=C/[C@H](O[C@@H]2O[C@H](C)[C@@H](O)[C@H](N)[C@@H]2O)C[C@@H]2O[C@](O)(C[C@@H](O)C[C@@H](O)[C@H](O)CC[C@@H](O)C[C@@H](O)CC(=O)O[C@H]1C)C[C@H](O)[C@H]2C(=O)O | microbial growth |  | ATCC90113 |  |  | IC50 | 0.45 µg/mL (≈ 0.487 µM)
CCCC[C@H]1CN(c2cccc(OC(F)(F)F)c2)C(=O)CN1Cc1cncn1Cc1ccc(Cl)cc1 | microbial growth | broth dilution |  |  |  | MIC | 3 to 6 µM
Cc1ccccc1C(=O)NN=Cc1ccc(O)c(Br)c1 | microbial growth | broth dilution |  |  |  | MIC | 1 µg/mL
